STEP block: STEP phosphatase inhibitors, primary screen, biochemical, fluorescence intensity, uHTS | Tyrosine-protein phosphatase non-receptor type 5 (Homo sapiens), P54829 | recombinant STEP, OMFP fluorogenic substrate | inhibition, % at 20 µM | 0.25% of 360,000 active | AID 588621, 2011;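 active = inhibition at 20 µM, scaled per plate between control wells, above about 37%, limit read from the data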;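 note: 0% = DMSO with enzyme and substrate and 100% = substrate only without enzyme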
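System: STEP phosphatase, cell-free reaction; Buffer or medium: Bis-Tris pH 6.0 buffer with DTT, detergent; Incubation: 20 min at room temperature, dark; Measured by: fluorescence, 480/540 nm.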
Scp-1 inhibitor: Scp-1 phosphatase inhibitors, primary screen, biochemical, colorimetric, uHTS | Carboxy-terminal domain RNA polymerase II polypeptide A small phosphatase 1 (Homo … | Recombinant Scp1, phosphopeptide, malachite green phosphate absorbance | inhibition, % at 20 µM | 0.88% of 340,000 active | AID 493091, 2011;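 active = inhibition above about 50% at 20 µM, limit read from the data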;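 note: plate controls were DMSO wells with enzyme for no effect and wells lacking enzyme for full effect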
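Incubation: 45 min enzyme reaction at room temperature / System: truncated SCP-1 phosphatase (76-261aa) / Reagent: Phospho 17-mer peptide substrate / Buffer or medium: Acidic Tris acetate buffer with magnesium and detergent / Signal: absorbance at 630 nm / Doses: one concentration, 20 µM, with 1.0% DMSO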
Rpn11 inh: Rpn11 (PSMD14) deubiquitinase inhibitors, primary screen, biochemical, fluorescence polarization, uHTS; human 26S proteasome, Ub4-pepOG fluorescence polarization; 20S core pre-blocked with epoxomicin; inhibition, % at 20 µM; 0.59% of 360,000 active;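 active = inhibition at 20 µM, scaled to each plate's controls, above about 33%, limit read from the data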
SUMO1 PPI mod: modulators of SUMO1 protein-protein interactions, primary screen, biochemical, uHTS; SUMO1 binding to a labelled peptide, TR-FRET, 1 h; inhibition, % at 20 µM; 0.33% of 360,000 active; AID 602429, 2012; Small ubiquitin-related modifier 1 (Homo sapiens), P63165; in the data active = inhibition above about 37%
DNMT1 inh: human DNMT1 methyltransferase inhibitors, primary screen, biochemical, molecular beacon, fluorescence, HinP1I cleavage, uHTS. inhibition (reported as % activation of signal), % at 10 µM. 0.83% of 360,000 active. AID 588458, 2011. DNA (cytosine-5)-methyltransferase 1 (Homo sapiens), P26358; in the data active = inhibition above about 50%
LMPTP inh: LMPTP phosphatase inhibitors, primary screen, biochemical, fluorescence intensity, uHTS; Low molecular weight phosphotyrosine protein phosphatase (Homo sapiens), P24666; 0.22% of 360,000 active; AID 651560, 2012; recombinant LMPTP-A, OMFP fluorogenic substrate; inhibition, % at 20 µM;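 active = compounds that cut the enzyme signal by at least half of the control window in the single-dose screen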;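 note: plate controls were DMSO wells with enzyme plus substrate for no effect and substrate without enzyme for full effect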
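Assay system: LMPTP-A, protein tyrosine phosphatase of low molecular weight / Medium: pH 6.0 Bis-Tris buffer with DTT and Triton X-100 / Schedule: 50 min enzyme reaction at room temperature, protected from light / Measured by: endpoint fluorescence intensity from OMFP dephosphorylation / Read-out basis: % inhibition relative to no-enzyme and uninhibited control wells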
Rpn11 confirm: Rpn11 (PSMD14) deubiquitinase inhibitors, confirmation, biochemical, fluorescence polarization, single concentration; inhibition, % at 20 µM; shares compounds with Rpn11 inh; purified human 26S proteasome, Ub4-pepOG fluorescence polarization; proteasome pretreated with epoxomicin; 29% of 1,900 active
MMP-2 inh: MMP-2 enzyme inhibition, confirmation, counter-screen for RPN11 inhibitor project, biochemical, fluorescence, single concentration | shares compounds with Rpn11 inh | recombinant MMP-2, FRET peptide cleavage fluorescence | inhibition, % at 20 µM | 4% of 1,900 active | AID 602330, 2012;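 note: human MMP-2 activated beforehand with APMA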
Target sequence (P08253 whole entry, looked up): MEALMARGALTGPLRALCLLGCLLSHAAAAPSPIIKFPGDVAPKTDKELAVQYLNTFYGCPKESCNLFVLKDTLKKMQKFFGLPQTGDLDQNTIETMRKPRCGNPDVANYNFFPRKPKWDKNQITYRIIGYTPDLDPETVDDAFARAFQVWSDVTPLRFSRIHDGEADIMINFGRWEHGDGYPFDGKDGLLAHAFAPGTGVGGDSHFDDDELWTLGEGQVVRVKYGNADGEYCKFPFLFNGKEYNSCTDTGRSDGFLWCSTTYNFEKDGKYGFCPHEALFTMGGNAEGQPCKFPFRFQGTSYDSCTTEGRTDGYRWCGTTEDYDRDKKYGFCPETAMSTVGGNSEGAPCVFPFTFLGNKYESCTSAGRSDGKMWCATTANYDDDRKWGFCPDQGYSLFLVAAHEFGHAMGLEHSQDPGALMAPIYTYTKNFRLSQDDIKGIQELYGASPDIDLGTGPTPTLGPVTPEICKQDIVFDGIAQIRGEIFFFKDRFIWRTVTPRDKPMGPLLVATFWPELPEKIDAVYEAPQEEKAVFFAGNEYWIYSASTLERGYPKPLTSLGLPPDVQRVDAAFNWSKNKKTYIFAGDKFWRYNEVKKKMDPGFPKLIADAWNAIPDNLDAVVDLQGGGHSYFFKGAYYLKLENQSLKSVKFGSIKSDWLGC
Thrombin inh: bovine thrombin protease inhibition, confirmation, counter-screen for Rpn11 inhibitor project, biochemical, fluorescence polarization, single concentration; inhibition, % at 20 µM; 13% of 1,900 active; shares compounds with Rpn11 inh; bovine thrombin cleavage of Ub4-pepOG;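 active = mean inhibition at least 40% at 20 µM, or signal 3 deviations below plate average, so some actives read negative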;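 note: plate controls were thrombin with DMSO for no effect and buffer wells lacking thrombin for full effect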
STEP conf: STEP phosphatase inhibitor hit confirmation, biochemical, fluorescence intensity, single concentration; shares compounds with STEP block; recombinant STEP, OMFP fluorogenic substrate; inhibition, % at 20 µM; 32% of 520 active; AID 623866, 2012; call rule not given here;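 note: 0% = enzyme with substrate plus DMSO and 100% = substrate without enzyme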
* hit, by the source's call; . = no result given. A selection: hits, their analogues and other compounds. The true share with any hit is near 2.3%. Cut-off read from the data, not from the text of the source, unless noted: active = inhibition above about 40%; inactive = the rest.

SMILES	STEP block	Scp-1 inhibitor	Rpn11 inh	SUMO1 PPI mod	DNMT1 inh	LMPTP inh	Rpn11 confirm	MMP-2 inh	Thrombin inh	others
CCC(C)N1C(=O)/C(=C\c2ccc(N3CCCCCC3)cc2)C(=O)NC1=S (configuration not stated)	0	-2	60*	4	23	1	3	9	0
COc1ccc(-n2nnnc2C(CCc2ccccc2)N2CCC3(CC2)C(=O)NCN3c2ccccc2)cc1 (configuration not stated)	4	.	8	9	-22	5	.	.	.
CN1C(=O)C(=Cc2ccc(Sc3ccccc3)o2)C(=O)N(C)C1=O	-1	-1	63*	5	0	0	-31	-42	-33
COc1cc2c(cc1OC)C13CCN4C=C5CCOC6CC(=O)N2C1C6C5CC43 (configuration not stated)	1	-8	0	3	2	0	.	.	.
O=C(NC1CCCCC1)N1Cc2ccccc2-n2nncc2C1	1	4	2	0	1	-1	.	.	.
CCc1ccc(N2C(=O)NC(=O)/C(=C\c3cccn3CCOc3ccc(C(C)C)cc3)C2=O)cc1	1	-8	62*	0	23	3	-16	-63	-9
COC(=O)c1ccccc1N=Cc1c(O)[nH]c(=O)[nH]c1=O	-2	-7	-1	6	-2	0	.	.	.
COc1cc(CN2CCNCC2)cc(OC)c1OC	-2	-2	-7	7	0	-4	.	.	.
CC[C@H](C)[C@@H]1NC(=O)CNC(=O)c2csc(n2)[C@H](C(C)(C)O)OC(=O)C(C)(C)[C@H](CCCC(C)(Cl)Cl)OC(=O)c2csc1n2	1	.	7	-1	5	1	.	.	.
CN(C)c1ccc(/C=C/C=C2/C(=O)NC(=O)N(c3ccccc3)C2=O)cc1	10	28	95*	2	16	21	65*	-22	34
C=CCn1c(O)c(/C=N/N2CCCCC2c2cccnc2)c(=O)[nH]c1=S (configuration not stated)	42*	-6	26	-2	-3	-2	.	.	.	STEP conf=-1
Cc1ccc(-n2c(O)c(/C=N/N3CCCCC3c3cccnc3)c(=O)[nH]c2=S)cc1 (configuration not stated)	3	4	55*	1	1	0	52*	-14	40
CCOc1ccc(N2C(=O)/C(=C/c3ccc(C)o3)C(=O)NC2=S)cc1	3	47	77*	9	50*	1	25	57*	34
CCN(CC)CCOC(=O)c1ccc(N=Cc2c(O)[nH]c(=O)[nH]c2=O)cc1	-7	-7	99*	-17	5	1	104*	-6	73*
O=C(Nc1cc(Cl)cc(Cl)c1)N1Cc2ccccc2-n2nncc2C1	-3	.	2	-1	-2	1	.	.	.
COc1ccc(/C=N\N=C(N)N)cc1	10	-3	-2	-5	0	0	.	.	.
CC(N)Cc1c[nH]c2ccc(OCc3cccs3)cc12 (configuration not stated)	0	-12	4	-1	1	0	.	.	.
CN(C)c1ccc2c(c1)N=C(c1ccco1)OP2(=S)N1CCOCC1 (configuration not stated)	36*	8	2	1	-7	5	.	.	.	STEP conf=12
C=CCn1c(O)c(/C=C2\C=Nc3ccccc32)c(=O)[nH]c1=O	-5	-1	60*	-17	6	1	14	-5	10
NC(N)=N/N=C/c1ccc(N(c2ccccc2)c2ccccc2)cc1	13	-1	91*	100*	14	4	71*	-8	0
Cn1c(O)c(/C=N/NC(=O)c2ccncc2)c(=O)n(C)c1=S	-16	1	96*	-15	-3	0	39	-39	20
COc1ccccc1-n1c(O)c(/C=C2\C=Nc3ccccc32)c(=O)[nH]c1=O	-3	18	48*	-7	-9	0	6	1	0
CN(C)CCCN=Cc1c(O)n(CCc2ccccc2)c(=O)[nH]c1=O	1	-9	41*	1	0	-9	79*	7	62*
Cc1ccc(-n2c(C)cc(/C=C3/C(=O)NC(=O)N(Cc4ccco4)C3=O)c2C)cc1	2	9	4	1	41	2	.	.	.
CC(O)(CS(=O)(=O)c1ccccc1)C(=O)Nc1cccc(C(F)(F)F)c1 (configuration not stated)	0	-3	7	2	-9	0	.	.	.
SMILES	STEP block	Scp-1 inhibitor	Rpn11 inh	SUMO1 PPI mod	DNMT1 inh	LMPTP inh	Rpn11 confirm	MMP-2 inh	Thrombin inh	others
O=C1NCN(c2ccccc2)C12CCN(C(CCc1ccccc1)c1nnnn1-c1ccc3c(c1)OCCO3)CC2 (configuration not stated)	5	.	7	1	-23	4	.	.	.
Cc1cccc(N2C(=O)/C(=C/c3ccc(CN(CCC#N)S(C)(=O)=O)o3)C(=O)NC2=S)c1	3	26	42*	25	58*	4	73*	46*	125*
CN(C)CCCN=Cc1c(O)n(CCc2ccc(F)cc2)c(=O)[nH]c1=O	-2	-8	6	1	0	-8	.	.	.
Cc1ccc2n1Cc1cnnn1-c1ccccc1-2	-2	.	-1	-1	-1	-1	.	.	.
O=C(O)Cn1cc(C=C2C(=O)NC(=O)NC2=O)c2ccccc21	3	5	-2	-15	5	0	.	.	.
NS(=O)(=O)c1ccc(N=Cc2c(O)n(C3CCCCC3)c(=O)n(C3CCCCC3)c2=O)cc1	1	-7	72*	-2	-10	3	22	-20	18

Screening data deposited in PubChem BioAssay by Sanford-Burnham Center for Chemical Genomics.
